For data set [1], the system named is Coptotermes formosanus. The data set is described as follows: Insecticidal activity against Coptotermes formosanus assessed as mortality at 1000 ppm after 5 days by filter paper contact method relative to control. The class given is functional.
Data set [2] concerns Coptotermes formosanus. Description: Insecticidal activity against Coptotermes formosanus assessed as mortality at 1000 ppm after 2 days by filter paper contact method relative to control. Type of data set: functional.
The test system of data set [3] is Coptotermes formosanus. The data set is described as follows: Insecticidal activity against Coptotermes formosanus assessed as mortality at 1000 ppm after 1 day by filter paper contact method relative to control. Type of data set: functional.
In data set [4] the test system is Coptotermes formosanus. Description: Insecticidal activity against Coptotermes formosanus assessed as mortality at 100 ppm after 5 days by filter paper contact method relative to control. The class given is functional.
Data set [5] concerns Coptotermes formosanus. Description: Insecticidal activity against Coptotermes formosanus assessed as mortality at 100 ppm after 2 days by filter paper contact method relative to control. Type of data set: functional.
The subject of data set [6] is Coptotermes formosanus. The data set is described as follows: Insecticidal activity against Coptotermes formosanus assessed as mortality at 100 ppm after 1 day by filter paper contact method relative to control. Type of data set: functional.
In data set [7] the test system is Coptotermes formosanus. Description: Insecticidal activity against Coptotermes formosanus assessed as mortality at 100 ppm after 7 days by filter paper contact method relative to control. Type of data set: functional.
In data set [8] the test system is Coptotermes formosanus. The data set is described as follows: Insecticidal activity against Coptotermes formosanus assessed as mortality at 1000 ppm after 7 days by filter paper contact method relative to control. The class given is functional.
For data set [9], the system named is A549. The data set is described as follows: Inhibition of IL-1-beta-induced ICAM1 protein expression in human A549 cells treated for 1 hr before IL1-beta challenge for 6 hrs. Type of data set: functional, cell-based. Summed up: (§1)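 A549 cells at 3 × 10⁴/well pretreated with compound 1 h, then IL-1β at 0.25 ng/mL final for 6 h. Cells fixed in 1% paraformaldehyde and blocked with 1% BSA overnight. Mouse anti-human ICAM-1 and peroxidase anti-mouse IgG each 60 min at 37 °C. o-Phenylenediamine/H₂O₂ substrate (citrate pH 5.3), 20 min dark, A415. Expression normalised between IL-1β-treated and unstimulated wells. Triplicate.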

The subject of data set [10] is A549. Description: Cytotoxicity against human A549 cells after 24 hrs by MTT assay. Type of data set: cell-based. The note with it: A549, 24 h. Summed up: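 A549 cells (RPMI 1640, 10% FCS, 50 µM 2-mercaptoethanol, antibiotics) incubated with test compound 24 h; MTT 500 µg/mL pulsed for final 4 h; formazan dissolved in 5% SDS overnight; absorbance 595 nm. Viability % = (sample − background)/(control − background) × 100. Triplicate cultures.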
A general note: Formazan colour is commonly taken as a measure of viable cells.

The subject of data set [11] is A549. The data set is described as follows: Inhibition of IL-1-beta-induced ICAM1 protein expression in human A549 cells at 1 uM treated for 1 hr before IL1-beta challenge for 6 hrs relative to control. Type of data set: functional. Summed up:
as §1

The test system of data set [12] is A549. Description: Inhibition of IL-1-beta-induced ICAM1 protein expression in human A549 cells at 3.2 uM treated for 1 hr before IL1-beta challenge for 6 hrs relative to control. The class given is functional. Summed up: as §1
Data set [13] concerns A549. Description: Inhibition of IL-1-beta-induced ICAM1 protein expression in human A549 cells at 10 uM treated for 1 hr before IL1-beta challenge for 6 hrs relative to control. The class given is functional. Summed up:
as §1

For data set [14], the system named is A549. Description: Inhibition of IL-1-beta-induced ICAM1 protein expression in human A549 cells at 32 uM treated for 1 hr before IL1-beta challenge for 6 hrs relative to control. Type of data set: functional. Summed up: as §1
The test system of data set [15] is A549. The data set is described as follows: Inhibition of IL-1-beta-induced ICAM1 protein expression in human A549 cells at 100 uM treated for 1 hr before IL1-beta challenge for 6 hrs relative to control. The class given is functional. Summed up:
as §1

The subject of data set [16] is A549. Description: Inhibition of IL-1-beta-induced ICAM1 protein expression in human A549 cells at 320 uM treated for 1 hr before IL1-beta challenge for 6 hrs relative to control. The class given is functional. Summed up: as §1
Data set [17] relates to A549. The data set is described as follows: Inhibition of IL-1-beta-induced ICAM1 protein expression in human A549 cells at 1000 uM treated for 1 hr before IL1-beta challenge for 6 hrs relative to control. The class given is functional. Summed up: as §1
The nature of data set [18]: Cytotoxicity against human A549 cells after 24 hrs at 1 uM by MTT assay relative to control. Type of data set: cell-based. Conditions: read-out: T/C. Summed up: (§2)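 A549 lung carcinoma cells grown in RPMI 1640 with 10% fetal calf serum, 50 µM 2-mercaptoethanol and penicillin-streptomycin-neomycin. Cells incubated with or without compound for 24 h, with MTT (500 µg/mL) present for the last 4 h. Formazan solubilised overnight in 5% SDS, absorbance read at 595 nm. Viability (%) = (sample − background)/(control − background) × 100. Triplicate cultures, mean ± SD.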

Data set [19] in a line: Cytotoxicity against human A549 cells after 24 hrs at 3.2 uM by MTT assay relative to control. The note with it: read-out: T/C. The class given is cell-based. Summed up: as §2
Data set [20] in a line: Cytotoxicity against human A549 cells after 24 hrs at 10 uM by MTT assay relative to control. Conditions: read-out: T/C. The class given is cell-based. Summed up:
as §2

A short description of data set [21]: Cytotoxicity against human A549 cells after 24 hrs at 32 uM by MTT assay relative to control. Type of data set: cell-based. Conditions: read-out: T/C. Summed up:
as §2

The nature of data set [22]: Cytotoxicity against human A549 cells after 24 hrs at 100 uM by MTT assay relative to control. Type of data set: cell-based. Conditions: read-out: T/C. Summed up: as §2
Data set [23] can be described thus: Cytotoxicity against human A549 cells after 24 hrs at 320 uM by MTT assay relative to control. Type of data set: cell-based. Conditions: read-out: T/C. Summed up:
as §2

The nature of data set [24]: Cytotoxicity against human A549 cells after 24 hrs at 1000 uM by MTT assay relative to control. Type of data set: cell-based. Conditions: read-out: T/C. Summed up: as §2

What is called IC50 is the midpoint of a concentration-inhibition curve. Low values mean greater potency, high ones weaker potency.

Turning to `C#C[C@@H]1CC[C@@]2(C)CCC(=O)[C@@H](C)[C@@H]2C1`, the Activity in the data set on Coptotermes formosanus [1] is given as 100%; in the data set with Coptotermes formosanus [2] it was 93%; in the data set on Coptotermes formosanus [3], 0%; in the data set with Coptotermes formosanus [4] it was 0%; in the data set on Coptotermes formosanus [5], 0%; in the data set with Coptotermes formosanus [6], 0%.
In the case of `C#C[C@@H]1CC[C@@]2(C)C=CC(=O)[C@@H](C)[C@@H]2C1`, the Activity in the data set with Coptotermes formosanus [1] is given as 100%; in the data set with Coptotermes formosanus [2], 97%; in the data set on Coptotermes formosanus [3], 80%; in the data set on Coptotermes formosanus [7], 100%; in the data set with Coptotermes formosanus [4], 43%; with Coptotermes formosanus [5], 0%. Also, the Activity is 0% in the data set with Coptotermes formosanus [6] and 100% with Coptotermes formosanus [8].
Take `C#C[C@@H]1CC[C@@]2(C)C=CC(=O)C(=C)[C@@H]2C1`: the Activity in the data set with Coptotermes formosanus [1] came out at 100%; in the data set on Coptotermes formosanus [2], 93%; in the data set with Coptotermes formosanus [3], 33%; with Coptotermes formosanus [4] it was 17%; in the data set with Coptotermes formosanus [5], 3%; with Coptotermes formosanus [6], 0%.
On to `C[C@@H]1C(=O)O[C@@H]2[C@H]1CC[C@@]1(C)CCC(=O)[C@@H](C)[C@H]21`, for which the IC50 in the data set with A549 [9] is over 1000 µM.
On the same count and under the same terms, as for `C=C1C(=O)O[C@H]2[C@H]3[C@H](C)C(=O)CC[C@]3(C)CC[C@@H]12`, the figure is 17 µM.
`C#C[C@@H]1CC[C@@]2(C)C=CC(=O)[C@@H](C)[C@H]2C1` [CHAMAECYNONE]: the Activity in the data set with Coptotermes formosanus [1] was 100%; with Coptotermes formosanus [2], 97%; in the data set with Coptotermes formosanus [3], 27%; in the data set with Coptotermes formosanus [7] it was 87%; with Coptotermes formosanus [4] it was 27%; with Coptotermes formosanus [5] it was 0%. In addition, the Activity with Coptotermes formosanus [6] came out at 0%; with Coptotermes formosanus [8] it was 100%.
As to `C=C1C(=O)C=C[C@]2(C)CC[C@H]3C(=C)C(=O)O[C@H]3[C@@H]12` [DEHYDROBRACHYLAENOLIDE], the figures for the IC50 in the data set on A549 [10] and in the data set with A549 [9] were 55 µM and 3 µM, respectively. For the same compound, the Activity entry in the data set on A549 [9] was “Dose-dependent effect”. Moreover, the T/C with A549 [11] is reported as 75.5%; in the data set with A549 [12] it was 44.4%; with A549 [13] it was 1.1%; in the data set with A549 [14], 0.1%; with A549 [15] it was -0.3%; in the data set with A549 [16], -1.4%. Besides, the T/C with A549 [17] is -3.3%. Also, the viability at 24 h, 1 µM in [18] worked out at 100%. Also, the viability at 24 h, 3.2 µM in data set [19] was 90.8%. The viability at 24 h, 10 µM in data set [20] was 93.8%. The viability at 24 h, 32 µM in data set [21] is 68.8%. The viability at 24 h, 100 µM in data set [22] was determined as 29.3%. Moreover, the viability at 24 h, 320 µM in data set [23] was found to be 28.6%. Moreover, the viability at 24 h, 1000 µM in data set [24] worked out at 11.8%.
Take `C#C[C@@H]1CC[C@@]2(C)C=CC(=O)C(C)=C2C1` [DEHYDROCHAMAECYNONE]: the Activity is reported as 100% with Coptotermes formosanus [1]; 90% in the data set on Coptotermes formosanus [2]; 13% in the data set on Coptotermes formosanus [3]; 7% in the data set on Coptotermes formosanus [4]; 0% in the data set with Coptotermes formosanus [5]; 0% in the data set on Coptotermes formosanus [6].
For the compound `C=C1C(=O)O[C@H]2[C@H]3[C@H](C)C(=O)C=C[C@]3(C)CC[C@@H]12` [TUBERIFERINE], the IC50 with A549 [9] stood at 7.4 µM. In other words, the single-digit micromolar range.

These data come from ChEMBL document CHEMBL1159377, “Synthetic approach to exo-endo cross-conjugated cyclohexadienones and its application to the syntheses of dehydrobrachylaenolide, isodehydrochamaecynone, and trans-isodehydrochamaecynone” (J Nat Prod, 2003).
